Measurements from ChEMBL document CHEMBL4425134, “Analogs of the ATP-Sensitive Potassium (KATP) Channel Opener Cromakalim with in Vivo Ocular Hypotensive Activity” (J Med Chem, 2016).
Blank lines part the entries; values can stand above or below the compound they belong to. Activity calls are given as the source filed them. The calls are words filed in the database; no cut-off is given here.

How the values were obtained:
[1] = test system: Mus musculus; test: Antiglaucoma activity in normotensive C57BL/6 mouse assessed as reduction in intraocular pressure at 5 mM compound solution in PBS administered topically once daily as bolus dose to one eye for 6 days measured up to 23 hrs post daily administration by tonometer; assay type: functional
Procedure, shortened: (§1)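 Mice received a 5 mM solution in PBS as a 5 µl topical bolus to one eye once daily for 6 days, with PBS to the contralateral eye. IOP was read by rebound tonometer in conscious mice at 1, 4 and 23 h post-dose and averaged. Values are expressed as treated minus control eye. Readings continued after treatment stopped. n=10 (days 1–9), n=6 (days 10–12).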

[2] = test system: Mus musculus; test: Antiglaucoma activity in normotensive C57BL/6 mouse assessed as reduction in intraocular pressure at 5 mM compound solution in PBS administered topically once daily as bolus dose to one eye for 6 days measured up to 72 hrs post treatment by tonometer; assay type: functional, organism-based; procedure, shortened: as §1
[3] = test system: Oryctolagus cuniculus; test: (§2) Antiglaucoma activity in normotensive Dutch-belted pigmented rabbit assessed as reduction in intraocular pressure at 2.5 mM administered topically as solution in PBS once daily as bolus dose to contralateral eye for 4 days followed by 5 mM compound treatment for 4 days measured up to 23 hrs post daily administration by tonometer; assay type: functional
Procedure, shortened: (§3)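 In normotensive Dutch-belted pigmented rabbits, a PBS solution was applied topically as a 50 µL bolus to one eye once daily: 2.5 mM for 4 days, then 5 mM for 4 days. IOP was measured at 1, 4 and 23 h after each dose and averaged. Values are the absolute difference between treated and control eyes (mmHg).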

[4] = test system: Oryctolagus cuniculus; test: as §2, with “5” for “2.5”, “pretreated with 2.5” for “followed by 5”, “compound” for “compound treatment”; assay type: functional; procedure, shortened: as §3
[5] = test system: Mus musculus; test: Antiglaucoma activity in normotensive C57BL/6 mouse assessed as reduction in intraocular pressure at 5 mM administered topically as solution in mixture of DMSO, cremophor EL and PBS once daily as bolus dose to contralateral eye for 5 days pretreated with 5 mM dexcromakalim for 6 days by tonometer; assay type: functional
Procedure, shortened: (§4)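 Following baseline IOP, C57BL/6 mice were dosed topically once daily with a 5 µl bolus to one eye. Dexromakalim was given for 6 days, then levromakalim for 5 days. Each was made as a 100 mM DMSO stock diluted to 5 mM with 10% cremophor EL in PBS. IOP was read by rebound tonometer versus the vehicle-treated contralateral eye.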

[6] = (§5) Toxicity in normotensive C57BL/6 mouse assessed as effect on cell structure in aqueous humor outflow pathway at 5 mM administered topically as solution in mixture of DMSO, cremophor EL and PBS once daily as bolus dose to contralateral eye for 5 days by hematoxylin and eosin staining based transmission electron microscopic analysis; assay type: organism-based; details: in vivo, topical_or_ocular, 120 h, 5000 µM
[7] = as §5, with “number” for “structure”; assay type: organism-based; details: in vivo, topical_or_ocular, 120 h, 5000 µM
[8] = test system: Mus musculus; test: Antiglaucoma activity in normotensive C57BL/6 mouse assessed as reduction in intraocular pressure at 2.5 mM compound solution in PBS administered topically once daily as bolus dose to contralateral eye for 7 days measured up to 48 hrs after cessation of drug treatment by tonometer; assay type: functional, organism-based
Procedure, shortened: (§6)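 C57BL/6 retired breeders (>7 months old) received a 5 µl bolus of 2.5 mM solution in PBS topically to one eye once daily for 7 consecutive days, with PBS to the contralateral eye. IOP was measured in conscious, non-anesthetized mice by hand-held rebound tonometer at 1, 4 and 23 h after dosing. Daily IOP is the mean of the three readings, expressed as treated minus vehicle eye (mm Hg). n=10 (days 1–10), n=6 after.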

[9] = Stability in D2O solution assessed as compound decomposition after 1 week by 1H NMR analysis; assay type: physicochemical; details: 168 h
[10] = Stability in D2O solution assessed as compound decomposition after 1 week by 31P NMR analysis; assay type: physicochemical; details: 168 h
[11] = test system: Mus musculus; test: Antiglaucoma activity in normotensive C57BL/6 mouse assessed as reduction in intraocular pressure at 2.5 mM compound solution in PBS administered topically once daily as bolus dose to contralateral eye for 7 days measured up to 23 hrs post daily administration by tonometer; assay type: functional; procedure, shortened: as §6
[12] = Prodrug activation in buffer containing ZnCl2, MgCl2 and sodium glycine assessed as alkaline phosphatase (unknown origin)-mediated levcromakalim formation; details: human
[13] = (§7) Toxicity in normotensive C57BL/6 mouse assessed as alteration in morphology of aqueous humor outflow pathway at 2.5 mM compound solution in PBS administered topically once daily as bolus dose to contralateral eye for 7 days by hematoxylin and eosin staining based transmission electron microscopic analysis; assay type: organism-based; details: in vivo, topical_or_ocular, 168 h, 2500 µM
Procedure, shortened: (§8)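 After once-daily topical dosing of C57BL/6 mice with 2.5 mM in PBS (5 µl), some animals were sacrificed. Aqueous outflow pathway tissues (trabecular meshwork, Schlemm's canal) were examined by hematoxylin and eosin stained sections and by transmission electron microscopy. Cell structure and number were compared with vehicle-treated eyes.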

[14] = as §7, with “effect on cell structure” for “alteration”, “in” for “in morphology of”; assay type: organism-based; details: in vivo, topical_or_ocular, 168 h, 2500 µM; procedure, shortened: as §8
[15] = as §7, with “effect on cell number” for “alteration”, “in” for “in morphology of”; assay type: organism-based; details: in vivo, topical_or_ocular, 168 h, 2500 µM; procedure, shortened: as §8
[16] = Toxicity in normotensive C57BL/6 mouse assessed as effect on cell structure in aqueous humor outflow pathway at 5 mM administered topically as solution in PBS once daily as bolus dose to contralateral eye for 5 days by hematoxylin and eosin staining based transmission electron microscopic analysis; assay type: organism-based; details: in vivo, topical_or_ocular, 120 h, 5000 µM
[17] = Toxicity in normotensive C57BL/6 mouse assessed as effect on cell number in aqueous humor outflow pathway at 5 mM administered topically as solution in PBS once daily as bolus dose to contralateral eye for 5 days by hematoxylin and eosin staining based transmission electron microscopic analysis; assay type: organism-based; details: in vivo, topical_or_ocular, 120 h, 5000 µM
[18] = test system: Mus musculus; test: Antiglaucoma activity in normotensive C57BL/6 mouse assessed as reduction in intraocular pressure at 5 mM administered topically as solution in PBS once daily as bolus dose to contralateral eye for 5 days pretreated with 5 mM sodium (3R,4S)-6-cyano-2,2-dimethyl-4-(2-oxopyrrolidin-1-yl)chroman-3-yl phosphate for 5 days by tonometer; assay type: functional
Procedure, shortened: (§9)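 C57BL/6 mice received sequential once-daily topical 5 µl boluses of 5 mM enantiomers dissolved in PBS to one eye, with vehicle to the contralateral eye. IOP was read by rebound tonometer in conscious mice at 1, 4 and 23 h post-dose, averaged, and expressed relative to the vehicle eye. n=10.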

[19] = test system: Mus musculus; test: Antiglaucoma activity in normotensive C57BL/6 mouse assessed as reduction in intraocular pressure at 5 mM administered topically as solution in PBS once daily as bolus dose to contralateral eye for 5 days followed by 5 mM sodium (3S,4R)-6-cyano-2,2-dimethyl-4-(2-oxopyrrolidin-1-yl)chroman-3-yl phosphate treatment for 5 days by tonometer; assay type: functional; procedure, shortened: as §9
[20] = test system: Mus musculus; test: Antiglaucoma activity in normotensive C57BL/6 mouse assessed as reduction in intraocular pressure at 5 mM administered topically as solution in mixture of DMSO, cremophor EL and PBS once daily as bolus dose to one eye for 6 days followed by 5 mM levcromakalim treatment for 5 days by tonometer; assay type: functional; procedure, shortened: as §4
[21] = as §5, with “to one” for “to contralateral”, “for 6” for “for 5”; assay type: organism-based; details: in vivo, topical_or_ocular, 144 h, 5000 µM
[22] = as §5, with “cell number” for “cell structure”, “to one” for “to contralateral”, “for 6” for “for 5”; assay type: organism-based; details: in vivo, topical_or_ocular, 144 h, 5000 µM
[23] = test system: Mus musculus; test: Antiglaucoma activity in normotensive C57BL/6 mouse assessed as reduction in intraocular pressure at 5 mM administered topically as solution in mixture of DMSO, cremophor EL and PBS once daily as bolus dose to one eye for 5 days measured up to 23 hrs post daily administration by tonometer; assay type: functional; procedure, shortened: as §4
[24] = Solubility in water at 10 mg/ml; assay type: physicochemical; details: buffer
[25] = Stability of compound in D2O solution; assay type: physicochemical

Structure (SMILES): CC(C)C[C@H](NC(=O)CN)C(=O)O[C@H]1[C@H](N2CCCC2=O)c2cc(C#N)ccc2OC1(C)C
Activity [1]: 2.45 mmHg

Structure (SMILES): CC(C)C[C@H](NC(=O)CN)C(=O)OCO[C@H]1[C@H](N2CCCC2=O)c2cc(C#N)ccc2OC1(C)C
Activity [1]: 1.93 mmHg

Structure (SMILES): CC1(C)Oc2ccc(C(F)(F)F)cc2[C@@H](N2CCCC2=O)[C@@H]1OP(=O)([O-])[O-].[Na+].[Na+]
Activity [1]: 3.91 mmHg | Activity [2]: Active | Activity [3]: 1.06 mmHg | Activity [4]: 1.6 mmHg

Structure (SMILES): CC1(C)Oc2ccc(C#N)cc2[C@@H](N2CCCC2=O)[C@@H]1O [LEVCROMAKALIM]
Activity [5]: 3.37 mmHg | Activity [6]: Non-Toxic | Activity [7]: Non-Toxic

Structure (SMILES): CC1(C)Oc2ccc(C#N)cc2[C@@H](N2CCCC2=O)[C@@H]1OP(=O)(O)O
Activity [8]: inactive

Stability [9]: Stable | Stability [10]: Stable
Structure (SMILES): CC1(C)Oc2ccc(C#N)cc2[C@@H](N2CCCC2=O)[C@@H]1OCOP(=O)([O-])[O-].[Na+].[Na+] (racemic)
Activity [11]: 1.81 mmHg

Drug metabolism [12]: Metabolite_Detected
Structure (SMILES): CC1(C)Oc2ccc(C#N)cc2[C@@H](N2CCCC2=O)[C@@H]1OP(=O)([O-])[O-].[Na+].[Na+]
Activity [11]: 3.14 mmHg | Activity [13]: Non-Toxic | Activity [14]: Non-Toxic | Activity [15]: Non-Toxic | Activity [16]: Non-Toxic | Activity [17]: Non-Toxic | Activity [18]: 3.82 mmHg | Activity [3]: 2.02 mmHg | Activity [4]: 2.26 mmHg

Structure (SMILES): CC1(C)Oc2ccc(C#N)cc2[C@H](N2CCCC2=O)[C@H]1OP(=O)([O-])[O-].[Na+].[Na+]
Activity [19]: 0.14 mmHg | Activity [16]: Non-Toxic | Activity [17]: Non-Toxic

Structure (SMILES): CC1(C)Oc2ccc(C#N)cc2[C@H](N2CCCC2=O)[C@H]1O [(-)-CROMAKALIM]
Activity [20]: 0.73 mmHg | Activity [21]: Non-Toxic | Activity [22]: Non-Toxic

Structure (SMILES): CC1(C)Oc2ccc(C#N)cc2[C@@H](N2CCCC2=O)[C@@H]1O (racemic) [LEVCROMAKALIM]
Activity [23]: 3.19 mmHg

Structure (SMILES): CC(C)C[C@@H](NC(=O)CN)C(=O)O[C@H]1[C@H](N2CCCC2=O)c2cc(C#N)ccc2OC1(C)C
Activity [1]: 1.57 mmHg

solubility [24]: Soluble | Stability [25]: > 6 months
Structure (SMILES): CC1(C)Oc2ccc(C#N)cc2[C@@H](N2CCCC2=O)[C@@H]1OP(=O)([O-])[O-].[Na+].[Na+] (racemic)
Activity [11]: 2.5 mmHg
